High-throughput results deposited in PubChem BioAssay by several laboratories.
Mdm2 MdmX PPI = inhibitors of human Mdm2/MdmX interaction; O15151+Q00987; SaOS-2 split-luciferase Mdm2/MdmX complementation, luminescence; inhibition, % at 8 µM; 330,000 tested, 3% active;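 active = inhibition of at least 50% at 8 µM in the primary screen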
Target sequence (O15151 whole entry, looked up): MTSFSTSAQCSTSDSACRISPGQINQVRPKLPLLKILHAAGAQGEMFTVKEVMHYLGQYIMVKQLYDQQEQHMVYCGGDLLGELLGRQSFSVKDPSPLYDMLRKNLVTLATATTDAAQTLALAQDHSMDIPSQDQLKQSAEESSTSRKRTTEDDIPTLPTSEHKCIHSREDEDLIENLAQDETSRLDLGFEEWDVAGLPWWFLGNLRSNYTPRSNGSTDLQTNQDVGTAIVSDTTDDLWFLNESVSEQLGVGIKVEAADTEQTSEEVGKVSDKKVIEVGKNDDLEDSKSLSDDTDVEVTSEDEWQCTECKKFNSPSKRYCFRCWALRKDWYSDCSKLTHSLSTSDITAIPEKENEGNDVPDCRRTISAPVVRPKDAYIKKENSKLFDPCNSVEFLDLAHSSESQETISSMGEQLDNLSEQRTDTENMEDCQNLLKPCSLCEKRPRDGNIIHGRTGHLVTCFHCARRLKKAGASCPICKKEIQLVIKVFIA
Target sequence (Q00987 whole entry, looked up): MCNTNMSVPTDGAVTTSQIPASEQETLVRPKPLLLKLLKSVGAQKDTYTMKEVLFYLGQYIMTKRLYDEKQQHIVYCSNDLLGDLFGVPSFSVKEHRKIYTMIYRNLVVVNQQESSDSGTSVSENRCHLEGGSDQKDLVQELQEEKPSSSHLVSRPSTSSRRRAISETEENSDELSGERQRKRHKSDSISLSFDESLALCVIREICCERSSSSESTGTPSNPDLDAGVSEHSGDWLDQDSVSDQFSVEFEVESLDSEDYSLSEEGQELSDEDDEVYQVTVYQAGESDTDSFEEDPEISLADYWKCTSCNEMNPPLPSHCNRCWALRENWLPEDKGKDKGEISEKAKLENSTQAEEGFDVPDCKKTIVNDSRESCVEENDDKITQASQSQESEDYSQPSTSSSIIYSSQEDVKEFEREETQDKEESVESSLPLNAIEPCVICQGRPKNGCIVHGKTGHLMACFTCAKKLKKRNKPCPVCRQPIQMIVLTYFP
Beta apoptosis = beta cell apoptosis inhibition; INS-1E cytokine-induced death, ATP luminescence, 48 h; percent of positive-control rescue, neutral wells zero; protection from apoptosis, % (test concentration not listed); 300,000 tested, 0.8% active; AID 435005;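 active = Every replicate reaches about 75%, or at least half do and their mean reaches it too, limit read from the data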;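 also: higher means more ATP so stronger rescue from cytokine killing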
XBP1 UPR activ = activators of adaptive arm of unfolded protein response (XBP1); CHO-XBP1 luciferase reporter, IRE1-XBP1 UPR activation, luminescence; percent of tunicamycin response, DMSO as zero; activation, % at 20 µM; 330,000 tested, 0.33% active; AID 463104;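 active = versus positive control, 20 µM dose yields 30% or more activation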
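assay system = CHO-XBP1 luciferase reporter cells | amount = 1000 cells/well | buffer or medium = F12 plus 10% FBS | compound dosing = single point, 20 µM final compound, 1% DMSO | incubation = 16-18 h cell attachment at 37 °C, then 6 h compound exposure | detection = Steady-Glo luminescence read | controls = tunicamycin 10 µg/mL and vehicle-only wells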
CSC inhib = blocks cancer stem cells; AID 2717; cancer stem cell-like cells viability, luminescence; 300,000 tested, 1.1% active; inhibition, % at 7.5 µM; in the data active = inhibition above about 75%; tested in HMLE shEcad cells
UPR CHOP act = activators of apoptotic arm of unfolded protein response (CHOP); 330,000 tested, 0.34% active; activation, % at 10 µM; CHO-CHOP luciferase reporter, UPR activation, luminescence; percent of tunicamycin response over DMSO baseline; AID 449763;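 active = at 10 µM dose, activation of 40% or more, normalized to positive control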
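Test system: CHO-CHOP cells, stable luciferase reporter of PERK-eIF2a-CHOP signalling | Quantity: 500 CHO-CHOP cells per well | Buffer or medium: F12 plus 10% serum | Compound dosing: 10 µM single point, 0.5% DMSO | Schedule: 6 h compound treatment, 37 °C | Signal: Luciferase luminescence | Control set: Tunicamycin high control, DMSO low control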
T cruzi inh = blocks replication of Trypanosoma cruzi; T. cruzi beta-gal in NIH3T3, luminescence, 90 h; inhibition, % (no concentration beside the values); 300,000 tested, 1.4% active; AID 1885;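 active = mean inhibition across valid replicates above about 55%, limit read from the data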;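 also: signal also drops with host cell toxicity which is not excluded here; higher percent means less beta-gal luminescence so fewer parasites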
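Read-out: Parasite load inhibition, % | Test system: Mouse NIH/3T3 fibroblasts infected with β-gal-expressing T. cruzi Tulahuen C4 | Amount: 5,000 cells/well | Medium: DMEM, 2% fetal bovine serum | Signal: GalScreen β-gal luminescence, detergent lysis, 60 min | Timing: 3 h attach, ≥90 h co-culture | Also added: Tulahuen C4 trypomastigotes, 5000/well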
Mdm2-MdmX conf = confirmation of human Mdm2/MdmX interaction inhibitors. shares compounds with Mdm2 MdmX PPI. Mdm2-MdmX binding, luminescent assay. inhibition, % at 8 µM. 10,000 tested, 55% active; in the data active = inhibition above about 40%
Full FLuc ctr = inhibits full-length luciferase, flagging false Mdm2/MdmX hits | shares compounds with Mdm2 MdmX PPI | 6,200 tested, 77% active | AID 504607 | SaOS-2 full-length luciferase counterscreen, luminescence | inhibition, % at 8 µM;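 active = mean inhibition at 8 µM reaching about 37%, which flags the compound as non-specific, limit read from the data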;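 also: p53-null SaOS-2 cells with luciferase driven by a doxycycline-inducible promoter; compound on cells about two nights before reading with doxycycline added after day one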
A number is an active result; n = inactive; u = inconclusive; x = no result given. Sampled rows, rich in hits. Any-hit rate of the full collection: about 5%.

SMILES	Mdm2 MdmX PPI	Beta apoptosis	XBP1 UPR activ	CSC inhib	UPR CHOP act	T cruzi inh	Mdm2-MdmX conf	Full FLuc ctr
O=c1c2cc(N3CCOCC3)ccc2[nH]c(=S)n1CCCN1CCN(c2ccccc2F)CC1	58	n	n	x	n	x	n	x
COc1cc(OC)cc(-c2nnc(NC(=O)CCS(=O)(=O)c3ccc(F)cc3)o2)c1	59	n	n	n	n	n	55	65
CCCCCCc1cc2cc(S(=O)(=O)c3ccc(F)c(Cl)c3)c(=O)oc2cc1O	98	n	n	n	n	n	92	n
CN1C(C(=O)Nc2ccc(OC(F)(F)F)cc2)=CC(c2cccs2)=NS1(=O)=O	58	n	n	n	n	n	n	48
Cc1ccc2[nH]c(C)c(CCN(Cc3cccnc3)C(=S)NC(C)(C)C)c2c1	n	n	n	n	n	n	x	x
Cc1sc2ncnc(NCC(c3ccccc3)N(C)C)c2c1C (stereo not drawn)	n	n	n	n	n	n	x	x
O=c1c2ccccc2nnn1CSc1nnc(-c2cccs2)n1Cc1ccccc1	61	n	n	n	n	n	49	72
CCOC(=O)CC1C(=O)NCCN1C(=O)COc1ccc(C(C)(C)C)cc1 (stereo not drawn)	n	n	n	n	n	n	x	x
O=C(NC12CC3CC(CC(C3)C1)C2)c1ccc(COc2ccc(Cl)cc2[N+](=O)[O-])o1	n	n	n	n	n	x	x	x
O=C(Nc1ccc(Cl)cc1)Nc1nnc(CSc2ccc(Cl)cc2)s1	n	n	n	x	n	n	x	x
O=c1cc(-c2ccccc2Cl)oc2c([N+](=O)[O-])c(O)cc(O)c12	82.6	n	n	n	n	n	76.0	n
CCC1CCCCN1CCCNC(=O)c1ccc(/C=C2/Sc3ccccc3NC2=O)cc1 (stereo not drawn)	86	n	n	n	n	n	n	55
O=C(Nc1ccc(N2CCOCC2)cc1)Nc1ccc2nc(-c3ccco3)c(-c3ccco3)nc2c1	61	n	n	x	n	n	41	61
CCOC(=O)Nc1ccc2c(c1)N(C(=O)N1CCN(C)CC1)c1ccccc1S2	n	n	n	n	n	n	x	x
CCOC(=O)c1c(C)n(-c2ccc(C)cc2)c2ccc(OCC(O)CNCC3CCCO3)cc12 (stereo not drawn)	78	n	n	118	n	64	42	62
CC(=O)Oc1ccc(-c2ccc(C(=O)Nc3cccc(S(=O)(=O)N4CCOCC4)c3)cc2)cc1	66.2	n	n	93.4	n	n	44.0	88.5
O=C(Nc1c2ccccc2nc2ccccc12)C(Cl)(Cl)Cl	62	u	n	x	n	n	48	n
COc1cc(NC(=O)c2csc(N)n2)cc(C(=O)Nc2cccc(C(F)(F)F)c2)c1	59.1	n	n	87.8	n	n	56.7	60.3
CCOC(=O)c1c(C)nc2sc3c(=O)n(-c4ccc(C(C)=O)cc4)nnc3c2c1-c1ccc(Cl)cc1	72	n	n	n	n	n	50	49
COc1ccc(-c2csc3nc(-c4cccnc4)nc(Cl)c23)cc1OC	81	n	n	n	n	n	n	x
COc1ccc(-c2csc(N(CCCN(C)C)C(=O)c3ccccc3Cl)n2)cc1	71.4	n	n	n	n	n	49.0	84.2
N#C/C(=C\c1cn(CCOc2ccccc2)c2ccccc12)C(=O)NCc1ccco1	n	n	n	n	n	n	x	x
O=C(Nc1ccc(Cl)cc1)Nc1csc([N+](=O)[O-])c1	94.2	80.5	n	n	n	n	76.1	n
CN1C=CC=C/C1=C1\SC(=S)N(N)C1=O	n	n	n	n	n	n	x	x
O=C(c1n[nH]c2ccccc12)N1CCN(c2ccc(F)cc2)CC1	n	n	n	n	n	n	x	x
SMILES	Mdm2 MdmX PPI	Beta apoptosis	XBP1 UPR activ	CSC inhib	UPR CHOP act	T cruzi inh	Mdm2-MdmX conf	Full FLuc ctr
Cc1ccc(C(=O)O/N=C(\N)Cc2cccs2)c(Cl)c1	100	x	n	x	n	n	n	x
Cc1ccc2nc(Nc3nc(CSc4nnnn4-c4ccccc4)cc(=O)[nH]3)nc(C)c2c1	n	n	n	x	n	n	x	x
CCCNC(=O)c1ccccc1NS(=O)(=O)c1ccc(OC)c(OC)c1	n	n	n	n	n	n	x	x
C=CCC(NC(C)c1ccccc1)c1ccco1 (stereo not drawn)	n	n	n	n	n	n	x	x
O=[N+]([O-])c1ccc(Cl)c(CN2CCN(c3ncccn3)CC2)c1	n	n	n	n	n	n	x	x
N/C(Cc1ccc([N+](=O)[O-])cc1)=N\OC(=O)c1ccc2ccccc2c1	88	n	n	n	n	n	n	61
S=C(NCc1cccs1)Nc1cc(Cl)cc(Cl)c1	60.7	n	n	n	n	n	n	x
COc1cccc(C(=O)Nc2ccc3nc(N4CCN(c5ncccn5)CC4)cc(C)c3c2)c1OC	98	n	n	n	n	x	88	n
CCCc1c(C(=O)Nc2ccc(F)cc2C)cnn1-c1ccccc1	n	n	n	n	n	n	x	x
O=S(=O)(c1ccccc1OC(F)(F)F)N1CCN(c2ccnc3cc(Cl)ccc23)CC1	58.9	n	n	n	n	n	n	x
COc1ccc(CCNC(=O)/C=C/c2ccc3ccccc3n2)cc1OC	58	x	n	n	n	n	69	54
CCn1c(=O)c2c(nc3n2CCN3c2ccccc2)n(C)c1=O	n	n	n	n	n	n	x	x
C[C@@]12CCC3[C@@](CC[C@@H]4[C@](C)(C(=O)O)CCC[C@@]34C)(C[C@H]1O)C2 (stereo partly drawn)	n	n	n	n	n	n	x	x
CC(=O)Oc1cc2c(cc1Cl)C1(CC(c3ccccc3Cl)O2)CC(C)(C)NC(=S)N1 (stereo not drawn)	56.2	n	n	n	n	n	n	x
CC(C)CNC1=C(C(=S)Nc2ccccc2)C(=O)CC(C)(C)C1	n	n	n	n	n	n	x	x
COc1ccc(C=C2c3ccccc3C(=O)c3ccccc32)c(OC)c1	65.8	n	n	n	n	n	57.4	97.1
Clc1ccc(OCCCn2cncn2)cc1Cl	n	n	n	n	n	n	x	x
O=C(COc1ccccc1)Nc1nc(-c2cccnc2)cs1	n	n	n	x	n	x	x	x
Cn1cc(CN2CCCC(CNS(=O)(=O)c3cccc4cccnc34)C2)cn1 (stereo not drawn)	n	x	n	n	n	n	x	x
Oc1ccc(CCNc2ncnc3ccc(Cl)cc23)cc1	64	107	n	86	n	n	73	n
COc1cc(/C=N/Nc2nc(Nc3ccccc3)nc(N3CCCCC3)n2)ccc1OCC(=O)O	n	n	n	n	n	n	x	x
CN(Cc1nc(Cc2cccc(C(F)(F)F)c2)no1)C1CC(C)(C)NC(C)(C)C1	n	n	n	n	n	n	x	x
